Experimental data from ChEMBL document CHEMBL4414574, “Structure-Based Discovery and Development of a Series of Potent and Selective Bromodomain and Extra-Terminal Protein Inhibitors” (J Med Chem, 2019).
The source made the active and inactive calls. The rule behind the calls is not given here.

Tests used:
[1] = target: T1, Bromodomain-containing protein 4 (Homo sapiens, UniProt O60885); assay: Displacement of 5-FITC labelled (+)-JQ1 from His6-tagged human BRD4 bromodomain 1 expressed in Escherichia coli BL21(DE3) )-codon plus-RIL cells incubated for 4 hrs in dark condition by fluorescence anisotropy binding assay
MM1.S = assay: Antiproliferative activity against human MM1S cells after 72 hrs by CCK8 or SRB assay; assay type: functional, cell-based
Method in brief: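 IC50 against MM.1S cell proliferation was taken as the mean of three independent experiments, each run in triplicate, reported with SEM.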

[2] = target: T1, Bromodomain-containing protein 4; assay: Inhibition of BRD4 bromodomain 1 (unknown origin)
Method in brief: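 BRD4 BD1 (His6-tagged, E. coli BL21(DE3)-expressed, Ni-NTA purified) at 10 nM with 5 nM FITC-labelled (+)-JQ1 tracer; 50 mM HEPES pH 7.4, 150 mM NaCl, 0.5 mM CHAPS, DMSO 2‰ final; graded inhibitor; 4 h dark equilibration at room temperature; fluorescence anisotropy read (ex 485/em 530 nm). IC50 from two independent experiments in duplicate, mean ± SEM.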

[3] = target: Histone acetyltransferase p300 (Homo sapiens) (UniProt Q09472); assay: Inhibition of EP300 (unknown origin) at 1 uM
Method in brief: (§1)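 Bromodomain binding panel (32 bromodomains) screened at 1 μM; primary binding read-out reported as percent of control, lower values meaning stronger binding.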

[4] = target: T1, Bromodomain-containing protein 4; assay: Inhibition of BRD4 bromodomain 2 (unknown origin)
[5] = target: Bromodomain-containing protein 2 (Homo sapiens) (UniProt P25440); assay: Inhibition of BRD2 bromodomain 1 (unknown origin)
[6] = target: Bromodomain-containing protein 2 (Homo sapiens) (UniProt P25440); assay: Inhibition of BRD2 bromodomain 2 (unknown origin); method in brief: as §1

Sequence of Histone acetyltransferase p300 (Homo sapiens) (Q09472 whole entry): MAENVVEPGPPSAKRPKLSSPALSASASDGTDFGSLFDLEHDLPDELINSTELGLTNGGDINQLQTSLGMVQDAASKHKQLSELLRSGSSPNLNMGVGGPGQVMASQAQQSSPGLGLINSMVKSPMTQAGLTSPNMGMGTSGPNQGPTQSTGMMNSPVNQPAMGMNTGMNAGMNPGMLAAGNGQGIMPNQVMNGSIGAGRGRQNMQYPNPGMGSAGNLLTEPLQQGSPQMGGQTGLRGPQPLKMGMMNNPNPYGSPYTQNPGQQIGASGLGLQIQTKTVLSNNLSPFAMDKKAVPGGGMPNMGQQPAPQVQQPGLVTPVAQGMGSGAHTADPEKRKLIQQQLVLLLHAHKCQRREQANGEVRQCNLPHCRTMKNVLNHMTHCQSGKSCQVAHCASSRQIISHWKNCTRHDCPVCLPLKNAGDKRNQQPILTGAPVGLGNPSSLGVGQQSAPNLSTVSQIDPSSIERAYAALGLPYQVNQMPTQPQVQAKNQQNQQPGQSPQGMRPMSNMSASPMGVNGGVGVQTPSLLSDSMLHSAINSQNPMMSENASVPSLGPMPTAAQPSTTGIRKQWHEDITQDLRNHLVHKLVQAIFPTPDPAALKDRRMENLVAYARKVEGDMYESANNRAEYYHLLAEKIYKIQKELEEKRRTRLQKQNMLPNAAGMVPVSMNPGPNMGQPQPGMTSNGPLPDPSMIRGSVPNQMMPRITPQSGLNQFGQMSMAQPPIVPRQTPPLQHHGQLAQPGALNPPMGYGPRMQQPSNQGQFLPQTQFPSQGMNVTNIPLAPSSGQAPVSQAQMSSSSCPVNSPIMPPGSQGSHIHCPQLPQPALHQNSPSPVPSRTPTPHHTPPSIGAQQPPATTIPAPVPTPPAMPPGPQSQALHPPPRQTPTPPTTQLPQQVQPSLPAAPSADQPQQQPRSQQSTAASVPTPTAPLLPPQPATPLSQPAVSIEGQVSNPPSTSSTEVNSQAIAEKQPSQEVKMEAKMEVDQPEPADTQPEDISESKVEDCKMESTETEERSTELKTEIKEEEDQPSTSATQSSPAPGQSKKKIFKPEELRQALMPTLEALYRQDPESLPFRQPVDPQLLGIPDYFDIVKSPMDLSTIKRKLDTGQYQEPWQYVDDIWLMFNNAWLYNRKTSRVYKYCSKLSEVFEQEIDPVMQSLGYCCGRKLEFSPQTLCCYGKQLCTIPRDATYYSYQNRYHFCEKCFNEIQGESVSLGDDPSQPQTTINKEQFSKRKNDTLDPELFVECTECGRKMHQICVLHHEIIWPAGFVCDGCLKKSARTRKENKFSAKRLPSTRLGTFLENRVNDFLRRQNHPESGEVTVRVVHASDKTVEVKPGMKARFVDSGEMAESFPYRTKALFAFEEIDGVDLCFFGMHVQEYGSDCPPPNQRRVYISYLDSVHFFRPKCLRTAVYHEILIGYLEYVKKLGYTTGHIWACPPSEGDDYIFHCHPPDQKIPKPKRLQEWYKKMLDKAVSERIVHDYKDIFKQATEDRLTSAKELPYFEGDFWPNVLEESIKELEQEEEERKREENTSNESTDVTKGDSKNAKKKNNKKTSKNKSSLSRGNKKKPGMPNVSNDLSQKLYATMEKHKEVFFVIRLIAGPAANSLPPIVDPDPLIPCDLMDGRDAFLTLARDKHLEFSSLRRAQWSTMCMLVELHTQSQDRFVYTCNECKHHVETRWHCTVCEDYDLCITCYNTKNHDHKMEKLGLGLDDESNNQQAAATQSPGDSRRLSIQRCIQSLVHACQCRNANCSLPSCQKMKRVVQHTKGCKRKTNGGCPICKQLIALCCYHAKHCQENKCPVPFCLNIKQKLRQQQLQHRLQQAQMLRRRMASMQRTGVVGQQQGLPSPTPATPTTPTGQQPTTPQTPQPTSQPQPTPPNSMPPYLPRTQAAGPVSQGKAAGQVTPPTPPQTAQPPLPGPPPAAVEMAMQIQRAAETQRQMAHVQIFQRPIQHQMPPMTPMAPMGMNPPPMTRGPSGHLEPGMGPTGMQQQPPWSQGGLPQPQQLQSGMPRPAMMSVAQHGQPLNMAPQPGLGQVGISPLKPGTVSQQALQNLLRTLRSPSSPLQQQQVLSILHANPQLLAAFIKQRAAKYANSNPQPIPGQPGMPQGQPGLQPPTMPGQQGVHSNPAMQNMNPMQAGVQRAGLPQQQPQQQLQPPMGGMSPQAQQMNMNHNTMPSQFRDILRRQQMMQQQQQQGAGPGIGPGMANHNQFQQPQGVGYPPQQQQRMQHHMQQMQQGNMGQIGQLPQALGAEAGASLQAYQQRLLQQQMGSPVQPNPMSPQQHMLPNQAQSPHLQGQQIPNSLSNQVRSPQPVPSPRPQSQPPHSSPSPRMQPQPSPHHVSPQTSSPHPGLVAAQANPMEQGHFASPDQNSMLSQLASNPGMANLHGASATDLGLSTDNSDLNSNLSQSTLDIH
Sequence of Bromodomain-containing protein 2 (Homo sapiens) (P25440 whole entry, looked up): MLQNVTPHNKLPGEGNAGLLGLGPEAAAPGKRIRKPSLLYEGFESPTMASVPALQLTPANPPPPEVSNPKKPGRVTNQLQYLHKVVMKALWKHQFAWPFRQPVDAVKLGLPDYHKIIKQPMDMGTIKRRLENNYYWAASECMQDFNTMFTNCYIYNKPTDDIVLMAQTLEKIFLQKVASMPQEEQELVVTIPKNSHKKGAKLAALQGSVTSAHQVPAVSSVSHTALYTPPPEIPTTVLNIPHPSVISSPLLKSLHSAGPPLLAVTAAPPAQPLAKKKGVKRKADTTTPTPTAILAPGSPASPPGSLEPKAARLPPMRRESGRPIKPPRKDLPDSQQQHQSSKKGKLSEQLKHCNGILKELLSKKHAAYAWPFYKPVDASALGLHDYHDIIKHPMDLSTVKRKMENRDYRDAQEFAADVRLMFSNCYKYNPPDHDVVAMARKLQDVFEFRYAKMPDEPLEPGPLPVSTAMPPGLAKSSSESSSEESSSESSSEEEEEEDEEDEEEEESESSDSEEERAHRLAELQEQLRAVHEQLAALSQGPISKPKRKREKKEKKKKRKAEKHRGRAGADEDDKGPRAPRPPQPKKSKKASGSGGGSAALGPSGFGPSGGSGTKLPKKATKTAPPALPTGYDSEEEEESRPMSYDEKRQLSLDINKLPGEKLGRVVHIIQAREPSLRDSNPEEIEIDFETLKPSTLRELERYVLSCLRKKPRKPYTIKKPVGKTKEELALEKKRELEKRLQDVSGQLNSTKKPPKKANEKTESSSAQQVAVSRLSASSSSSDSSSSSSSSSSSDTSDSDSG

Structure (SMILES) | IC50 [1] [nM] | IC50 (MM1.S) [nM] | inhibition [2] | inhibition [3] | inhibition [4] | inhibition activity call (active/inactive) [5] | inhibition [6]
C[C@@H]1C(=O)N(C)c2ccc(-c3nc(C(=O)N4CCN(C)CC4)nn3-c3ccc(Cl)cc3)cc2N1C1CCCC1 | 6.8 | 48.5 |  |  |  |  | 
Cc1ccc(-n2nc(C(=O)N3CCCN(C)CC3)nc2-c2ccc3c(c2)N(C2CCCC2)[C@H](C)C(=O)N3C)cc1 |  | 8 | Active | inactive | Active | Active | Active
Cc1onc(-c2ccccc2)c1-c1ccc2c(c1)N(C1CCCC1)[C@H](C)C(=O)N2C | 100 |  |  |  |  |  | 
Cc1ccc(N2C(=O)CSC2c2ccc3c(c2)N(C2CC2)C(C)C(=O)N3C)cc1 (stereo not given) | 142 |  |  |  |  |  | 
Cc1ccc(-n2nc(C(=O)N3CCC4(CCOC4)CC3)nc2-c2ccc3c(c2)N(C2CCCC2)[C@H](C)C(=O)N3C)cc1 | 7.9 | 485 |  |  |  |  | 
C[C@@H]1C(=O)N(C)c2ccc(-c3nc(C(=O)N4CCN(C)CC4)nn3-c3ccccc3)cc2N1C1CCCC1 | 7.1 | 60.1 |  |  |  |  | 
Cc1ccc(-n2nc(C(=O)N3CCC4(CCCC4)CC3)nc2-c2ccc3c(c2)N(C2CCCC2)[C@H](C)C(=O)N3C)cc1 | 27.2 | 2400 |  |  |  |  | 
Cc1ccc(-n2nnnc2-c2ccc3c(c2)N(C2CCCC2)C(C)C(=O)N3C)cc1 (stereo not given) | 9.5 | 1230 |  |  |  |  | 
Cc1ccc(-n2nnnc2-c2ccc3c(c2)N(C2CC2)C(C)C(=O)N3C)cc1 (stereo not given) | 14.4 | 47.7 |  |  |  |  | 
Cc1ccc(-n2nc(C(=O)N3CCN4CCCC4C3)nc2-c2ccc3c(c2)N(C2CCCC2)[C@H](C)C(=O)N3C)cc1 (stereo not given in full) | 8.7 | 6.4 | Active | inactive | Active | Active | Active
Cc1ccc(-n2nc(C(=O)N(C)CCN(C)C)nc2-c2ccc3c(c2)N(C2CCCC2)[C@H](C)C(=O)N3C)cc1 | 7 | 16.2 | Active | inactive | Active | Active | Active
Cc1ccc(-n2nc(C(=O)N3C[C@@H](NC(=O)OC(C)(C)C)C4(CC4)C3)nc2-c2ccc3c(c2)N(C2CCCC2)[C@H](C)C(=O)N3C)cc1 | 9.6 | 485 |  |  |  |  | 

The next lines start with the values.

IC50 [1] [nM] | IC50 (MM1.S) [nM] | inhibition [2] | inhibition [3] | inhibition [4] | inhibition activity call (active/inactive) [5] | inhibition [6] | Structure (SMILES)
5.8 | 25.1 |  |  |  |  |  | CCN1CCN(C(=O)c2nc(-c3ccc4c(c3)N(C3CCCC3)[C@H](C)C(=O)N4C)n(-c3ccc(C)cc3)n2)CC1
6.1 | 43.5 |  |  |  |  |  | Cc1ccc(-n2nc(C(=O)N3C[C@@H](N)C4(CC4)C3)nc2-c2ccc3c(c2)N(C2CCCC2)[C@H](C)C(=O)N3C)cc1
4.8 | 125 |  |  |  |  |  | Cc1ccc(-n2nc(C(=O)N3CCN(C(C)C)CC3)nc2-c2ccc3c(c2)N(C2CCCC2)[C@H](C)C(=O)N3C)cc1
5.9 | 87.5 |  |  |  |  |  | Cc1ccc(-n2nc(C(=O)N3CCN(C4CC4)CC3)nc2-c2ccc3c(c2)N(C2CCCC2)[C@H](C)C(=O)N3C)cc1
4.6 | 10.1 | Active | inactive | Active | Active | Active | Cc1ccc(-n2nc(C(=O)N3CC4CCC(C3)N4C)nc2-c2ccc3c(c2)N(C2CCCC2)[C@H](C)C(=O)N3C)cc1
6.6 | 7.9 | Active | inactive | Active | Active | Active | Cc1ccc(-n2nc(C(=O)N3C4CCC3CN(C)C4)nc2-c2ccc3c(c2)N(C2CCCC2)[C@H](C)C(=O)N3C)cc1
4.5 | 17.8 |  |  |  |  |  | Cc1ccc(-n2nc(C(=O)N3CCN(C)CC3)nc2-c2ccc3c(c2)N(C2CCCC2)[C@H](C)C(=O)N3C)c(C)c1
